Measured values: ChEMBL document CHEMBL3784971, “Synthesis, characterization, antimicrobial and biofilm inhibitory studies of new esterquats” (Bioorg Med Chem Lett, 2016)

Tests used:
[1] = tested on: Staphylococcus aureus; test: Antimicrobial activity against Staphylococcus aureus MTCC 96 assessed as growth inhibition after 24 hrs by agar well diffusion method; format: functional; conditions: MTCC 96, 24 h
[2] = tested on: Bacillus subtilis; test: Antimicrobial activity against Bacillus subtilis MTCC 121 assessed as growth inhibition after 24 hrs by agar well diffusion method; format: functional; conditions: MTCC 121, 24 h
[3] = tested on: Staphylococcus aureus; test: Antimicrobial activity against Staphylococcus aureus MLS16 MTCC 2940 assessed as growth inhibition after 24 hrs by agar well diffusion method; format: functional; conditions: MLS16 MTCC 2940, 24 h
[4] = tested on: Micrococcus luteus; test: Antimicrobial activity against Micrococcus luteus MTCC 2470 assessed as growth inhibition after 24 hrs by agar well diffusion method; format: functional; conditions: MTCC 2470, 24 h
[5] = tested on: Raoultella planticola; test: Antimicrobial activity against Klebsiella planticola MTCC 530 assessed as growth inhibition after 24 hrs by agar well diffusion method; format: functional; conditions: MTCC 530, 24 h
[6] = tested on: Escherichia coli; test: Antimicrobial activity against Escherichia coli MTCC 739 assessed as growth inhibition after 24 hrs by agar well diffusion method; format: functional; conditions: MTCC 739, 24 h
[7] = tested on: Pseudomonas aeruginosa; test: Antimicrobial activity against Pseudomonas aeruginosa MTCC 2453 assessed as growth inhibition after 24 hrs by agar well diffusion method; format: functional; conditions: MTCC 2453, 24 h
[8] = tested on: Candida albicans; test: Antimicrobial activity against Candida albicans MTCC 3017 assessed as growth inhibition after 24 hrs by agar well diffusion method; format: functional; conditions: MTCC 3017, 24 h
[9] = tested on: Candida albicans; test: Antimicrobial activity against Candida albicans MTCC 183 assessed as growth inhibition after 24 hrs by agar well diffusion method; format: functional; conditions: MTCC 183, 24 h
[10] = tested on: Candida albicans; test: Antimicrobial activity against Candida albicans MTCC 227 assessed as growth inhibition after 24 hrs by agar well diffusion method; format: functional; conditions: MTCC 227, 24 h
[11] = tested on: Candida albicans; test: Antimicrobial activity against Candida albicans MTCC 854 assessed as growth inhibition after 24 hrs by agar well diffusion method; format: functional; conditions: MTCC 854, 24 h
[12] = tested on: Candida albicans; test: Antimicrobial activity against Candida albicans MTCC 1637 assessed as growth inhibition after 24 hrs by agar well diffusion method; format: functional; conditions: MTCC 1637, 24 h
[13] = tested on: Candida albicans; test: Antimicrobial activity against Candida albicans MTCC 3018 assessed as growth inhibition after 24 hrs by agar well diffusion method; format: functional; conditions: MTCC 3018, 24 h
[14] = tested on: Candida albicans; test: Antimicrobial activity against Candida albicans MTCC 3958 assessed as growth inhibition after 24 hrs by agar well diffusion method; format: functional; conditions: MTCC 3958, 24 h
[15] = tested on: Candida albicans; test: Antimicrobial activity against Candida albicans MTCC 4748 assessed as growth inhibition after 24 hrs by agar well diffusion method; format: functional; conditions: MTCC 4748, 24 h
[16] = tested on: Candida albicans; test: Antimicrobial activity against Candida albicans MTCC 7315 assessed as growth inhibition after 24 hrs by agar well diffusion method; format: functional; conditions: MTCC 7315, 24 h
[17] = tested on: Candida parapsilosis; test: Antimicrobial activity against Candida parapsilosis MTCC 1744 assessed as growth inhibition after 24 hrs by agar well diffusion method; format: functional; conditions: Lodderomyces parapsilosis, MTCC 1744, 24 h
[18] = tested on: [Candida] aaseri; test: Antimicrobial activity against Candida aaseri MTCC 1962 assessed as growth inhibition after 24 hrs by agar well diffusion method; format: functional; conditions: Yamadazyma aaseri, MTCC 1962, 24 h
[19] = tested on: Nakaseomyces glabratus; test: Antimicrobial activity against Candida glabrata MTCC 3019 assessed as growth inhibition after 24 hrs by agar well diffusion method; format: functional; conditions: MTCC 3019, 24 h
[20] = tested on: Pichia kudriavzevii; test: Antimicrobial activity against Candida krusei MTCC 3020 assessed as growth inhibition after 24 hrs by agar well diffusion method; format: functional; conditions: MTCC 3020, 24 h
[21] = tested on: Pichia sporocuriosa; test: Antimicrobial activity against Issatchenkia hanoiensis MTCC 4755 assessed as growth inhibition after 24 hrs by agar well diffusion method; format: functional; conditions: MTCC 4755, 24 h
[22] = tested on: Staphylococcus aureus; test: Bactericidal activity against Staphylococcus aureus MTCC 96 after 24 hrs by serial dilution method; format: functional; conditions: MTCC 96, 24 h
[23] = tested on: Bacillus subtilis; test: Bactericidal activity against Bacillus subtilis MTCC 121 after 24 hrs by serial dilution method; format: functional; conditions: MTCC 121, 24 h
[24] = tested on: Staphylococcus aureus; test: Bactericidal activity against Staphylococcus aureus MLS16 MTCC 2940 after 24 hrs by serial dilution method; format: functional; conditions: MLS16 MTCC 2940, 24 h
[25] = tested on: Micrococcus luteus; test: Bactericidal activity against Micrococcus luteus MTCC 2470 after 24 hrs by serial dilution method; format: functional; conditions: MTCC 2470, 24 h
[26] = tested on: Raoultella planticola; test: Bactericidal activity against Klebsiella planticola MTCC 530 after 24 hrs by serial dilution method; format: functional; conditions: MTCC 530, 24 h
[27] = tested on: Escherichia coli; test: Bactericidal activity against Escherichia coli MTCC 739 after 24 hrs by serial dilution method; format: functional; conditions: MTCC 739, 24 h
[28] = tested on: Candida albicans; test: Fungicidal activity against Candida albicans MTCC 3017 after 24 hrs by serial dilution method; format: functional; conditions: MTCC 3017, 24 h
[29] = tested on: Candida albicans; test: Fungicidal activity against Candida albicans MTCC 183 after 24 hrs by serial dilution method; format: functional; conditions: MTCC 183, 24 h
[30] = tested on: Candida albicans; test: Fungicidal activity against Candida albicans MTCC 227 after 24 hrs by serial dilution method; format: functional; conditions: MTCC 227, 24 h
[31] = tested on: Candida albicans; test: Fungicidal activity against Candida albicans MTCC 854 after 24 hrs by serial dilution method; format: functional; conditions: MTCC 854, 24 h
[32] = tested on: Candida albicans; test: Fungicidal activity against Candida albicans MTCC 1637 after 24 hrs by serial dilution method; format: functional; conditions: MTCC 1637, 24 h
[33] = tested on: Candida albicans; test: Fungicidal activity against Candida albicans MTCC 3018 after 24 hrs by serial dilution method; format: functional; conditions: MTCC 3018, 24 h
[34] = tested on: Candida albicans; test: Fungicidal activity against Candida albicans MTCC 3958 after 24 hrs by serial dilution method; format: functional; conditions: MTCC 3958, 24 h
[35] = tested on: Candida albicans; test: Fungicidal activity against Candida albicans MTCC 4748 after 24 hrs by serial dilution method; format: functional; conditions: MTCC 4748, 24 h
[36] = tested on: Candida albicans; test: Fungicidal activity against Candida albicans MTCC 7315 after 24 hrs by serial dilution method; format: functional; conditions: MTCC 7315, 24 h
[37] = tested on: Candida parapsilosis; test: Fungicidal activity against Candida parapsilosis MTCC 1744 after 24 hrs by serial dilution method; format: functional; conditions: Lodderomyces parapsilosis, MTCC 1744, 24 h
[38] = tested on: [Candida] aaseri; test: Fungicidal activity against Candida aaseri MTCC 1962 after 24 hrs by serial dilution method; format: functional; conditions: Yamadazyma aaseri, MTCC 1962, 24 h
[39] = tested on: Nakaseomyces glabratus; test: Fungicidal activity against Candida glabrata MTCC 3019 after 24 hrs by serial dilution method; format: functional; conditions: MTCC 3019, 24 h
[40] = tested on: Pichia kudriavzevii; test: Fungicidal activity against Candida krusei MTCC 3020 after 24 hrs by serial dilution method; format: functional; conditions: MTCC 3020, 24 h
[41] = tested on: Pichia sporocuriosa; test: Fungicidal activity against Issatchenkia hanoiensis MTCC 4755 after 24 hrs by serial dilution method; format: functional; conditions: MTCC 4755, 24 h
[42] = tested on: Staphylococcus aureus; test: Antibiofilm activity against Staphylococcus aureus MTCC 96 after 24 hrs by crystal violet staining based assay; format: functional, organism-based; conditions: MTCC 96, 24 h
Outline: (§1)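 Biofilm inhibition tested for amine esters and esterquats. IC50 values (µg/mL) are the mean of three determinations, with ciprofloxacin as reference.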

[43] = tested on: Bacillus subtilis; test: Antibiofilm activity against Bacillus subtilis MTCC 121 after 24 hrs by crystal violet staining based assay; format: functional, organism-based; conditions: MTCC 121, 24 h; outline: as §1
[44] = tested on: Staphylococcus aureus; test: Antibiofilm activity against Staphylococcus aureus MLS16 MTCC 2940 after 24 hrs by crystal violet staining based assay; format: functional, organism-based; conditions: MLS16 MTCC 2940, 24 h; outline: as §1
[45] = tested on: Micrococcus luteus; test: Antibiofilm activity against Micrococcus luteus MTCC 2470 after 24 hrs by crystal violet staining based assay; format: functional, organism-based; conditions: MTCC 2470, 24 h; outline: as §1

`COC(=O)CCCCCCCCCC[N+](C)(C1CCCCC1)C1CCCCC1.[Cl-]` showed an MIC [1] of 3.9 µg/mL, an MIC [2] of 7.8 µg/mL and an MIC [3] of 3.9 µg/mL. It also gave an MIC [4] of 7.8 µg/mL, an MIC [5] greater than 125 µg/mL and an MIC [6] greater than 125 µg/mL. For the same molecule, the MIC [7] was greater than 125 µg/mL, the MIC [8] was 15.6 µg/mL and the MIC [9] was 15.6 µg/mL. For the same molecule, the MIC [10] was 15.6 µg/mL, the MIC [11] was 31.2 µg/mL and the MIC [12] was 31.2 µg/mL. The MIC [13] was 15.6 µg/mL, the MIC [14] was 15.6 µg/mL and the MIC [15] was 15.6 µg/mL. It also gave an MIC [16] of 15.6 µg/mL, an MIC [17] of 15.6 µg/mL and an MIC [18] of 15.6 µg/mL. The MIC [19] was 31.2 µg/mL, the MIC [20] was 31.2 µg/mL and the MIC [21] was 15.6 µg/mL. For the same molecule, the MBC [22] was 7.8 µg/mL, the MBC [23] was 15.6 µg/mL and the MBC [24] was 7.8 µg/mL. It also gave an MBC [25] of 7.8 µg/mL, an MBC [26] greater than 125 µg/mL and an MBC [27] greater than 125 µg/mL. It also gave an MFC [28] of 31.2 µg/mL, an MFC [29] of 62.5 µg/mL and an MFC [30] of 31.2 µg/mL. For the same molecule, the MFC [31] was 31.2 µg/mL, the MFC [32] was 31.2 µg/mL and the MFC [33] was 62.5 µg/mL. For the same molecule, the MFC [34] was 31.2 µg/mL, the MFC [35] was 31.2 µg/mL and the MFC [36] was 31.2 µg/mL. For the same molecule, the MFC [37] was 62.5 µg/mL, the MFC [38] was 31.2 µg/mL and the MFC [39] was 62.5 µg/mL. It also gave an MFC [40] of 62.5 µg/mL, an MFC [41] of 31.2 µg/mL and an IC50 [42] of 2.5 µg/mL. It also gave an IC50 [43] of 4.4 µg/mL, an IC50 [44] of 3.6 µg/mL and an IC50 [45] of 2.5 µg/mL.
Work on `CCCCCCCC[N+](C)(CCCCCCCC)CCCCCCCCCCC(=O)OC.[Cl-]` yielded an MIC [1] of 3.9 µg/mL, an MIC [2] of 7.8 µg/mL and an MIC [3] of 7.8 µg/mL. The MIC [4] was 3.9 µg/mL, the MIC [5] was 31.2 µg/mL and the MIC [6] was greater than 125 µg/mL. It also gave an MIC [7] greater than 125 µg/mL, an MIC [8] of 15.6 µg/mL and an MIC [9] of 31.2 µg/mL. It also gave an MIC [10] of 15.6 µg/mL, an MIC [11] of 15.6 µg/mL and an MIC [12] of 31.2 µg/mL. For the same molecule, the MIC [13] was 31.2 µg/mL, the MIC [14] was 31.2 µg/mL and the MIC [15] was 15.6 µg/mL. For the same molecule, the MIC [16] was 15.6 µg/mL, the MIC [17] was 62.5 µg/mL and the MIC [18] was 15.6 µg/mL. The MIC [19] was 31.2 µg/mL, the MIC [20] was 31.2 µg/mL and the MIC [21] was 31.2 µg/mL. The MBC [22] was 15.6 µg/mL, the MBC [23] was 15.6 µg/mL and the MBC [24] was 15.6 µg/mL. It also gave an MBC [25] of 7.8 µg/mL, an MBC [26] greater than 125 µg/mL and an MBC [27] greater than 125 µg/mL. It also gave an MFC [28] of 31.2 µg/mL, an MFC [29] of 31.2 µg/mL and an MFC [30] of 31.2 µg/mL. It also gave an MFC [31] of 31.2 µg/mL, an MFC [32] of 62.5 µg/mL and an MFC [33] of 31.2 µg/mL. For the same molecule, the MFC [34] was 31.2 µg/mL, the MFC [35] was 31.2 µg/mL and the MFC [36] was 15.6 µg/mL. For the same molecule, the MFC [37] was 31.2 µg/mL, the MFC [38] was 31.2 µg/mL and the MFC [39] was 31.2 µg/mL. The MFC [40] was 31.2 µg/mL, the MFC [41] was 31.2 µg/mL and the IC50 [42] was 3.2 µg/mL. For the same molecule, the IC50 [43] was 4.6 µg/mL, the IC50 [44] was 4.8 µg/mL and the IC50 [45] was 2 µg/mL.
